Assay results from ChEMBL document CHEMBL3580633, “Benzoxaborole antimalarial agents. Part 4. Discovery of potent 6-(2-(alkoxycarbonyl)pyrazinyl-5-oxy)-1,3-dihydro-1-hydroxy-2,1-benzoxaboroles” (J Med Chem, 2015).

Assays:
[1] = tested on: Plasmodium falciparum; test: Antimalarial activity against chloroquine-resistant Plasmodium falciparum W2 cultured in human erythrocytes assessed as inhibition of parasite growth at 5 uM incubated for 48 hrs by YOYO-1 staining based flow cytometry; format: functional; conditions: W2, 48 h
How it was run: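 W2 P. falciparum grown in human erythrocytes in RPMI-1640 with 10% human serum or 0.5% Albumax, under 3% O2/5% CO2/92% N2. Sorbitol-synchronised rings at 2% hematocrit, 1% parasitemia, exposed to one concentration for 48 h. Cells fixed in 2% formaldehyde, stained with YOYO-1, and parasites per erythrocyte counted by flow cytometry. Value given as percent inhibition versus untreated control.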

[2] = tested on: Jurkat; test: Cytotoxicity against human Jurkat cells incubated for 72 hrs by MTT assay; format: cell-based
[3] = tested on: Plasmodium falciparum; test: Antimalarial activity against chloroquine-resistant Plasmodium falciparum W2 cultured in human erythrocytes assessed as inhibition of parasite growth incubated for 48 hrs by YOYO-1 staining based flow cytometry; format: functional, organism-based; conditions: W2, 48 h
[4] = tested on: Plasmodium falciparum; test: Antimalarial activity against chloroquine-sensitive Plasmodium falciparum 3D7 cultured in human erythrocytes incubated for 48 hrs by [3H]-hypoxanthine incorporation assay; format: functional, organism-based
How it was run: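 3D7 parasites in human erythrocytes, RPMI-1640 with 0.5% Albumax II, […], 37 °C, 5% O2/5% CO2. Asynchronous cultures (0.5% parasitemia, 2% hematocrit) given 3-fold serial dilutions for 24 h. [3H]hypoxanthine then added for a further 24 h, and incorporation counted by scintillation. Normalised to drug-free infected cells. IC50 from at least three independent experiments.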

[5] = tested on: Plasmodium berghei; test: Antiplasmodial activity against Plasmodium berghei infected in Swiss Webster mouse assessed as mouse survival at 30 mg/kg, po dosed once daily for 4 consecutive days beginning 1 hr after initial infection and measured on day 5 post infection by Giemsa staining method; format: functional
How it was run: (§1)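 Female Swiss Webster mice (about 20 g) were infected ip with 6 × 10^6 P. berghei-infected erythrocytes from a donor mouse. They were dosed by oral gavage once daily for 4 days, starting 1 h post-infection, in PEG 300/propylene glycol/water (55/25/20 by weight). Parasitemia was read daily on Giemsa smears from day 4, and mice were euthanized above 50% parasitemia. Percent survival was tracked to 21 days.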

[6] = tested on: Plasmodium berghei; test: Antiplasmodial activity against Plasmodium berghei infected in Swiss Webster mouse assessed as mouse survival at 30 mg/kg, po dosed once daily for 4 consecutive days beginning 1 hr after initial infection and measured on day 4 post infection by Giemsa staining method; format: functional; how it was run: as §1
[7] = tested on: Plasmodium berghei; test: Antiplasmodial activity against Plasmodium berghei infected in Swiss Webster mouse assessed as mouse survival at 30 mg/kg, po dosed once daily for 4 consecutive days beginning 1 hr after initial infection and measured on day 6 post infection by Giemsa staining method; format: functional; how it was run: as §1
[8] = tested on: Plasmodium berghei; test: Antiplasmodial activity against Plasmodium berghei infected in Swiss Webster mouse assessed as mouse survival at 30 mg/kg, po dosed once daily for 4 consecutive days beginning 1 hr after initial infection and measured on day 13 post infection by Giemsa staining method; format: functional; how it was run: as §1
[9] = tested on: Plasmodium berghei; test: Antiplasmodial activity against Plasmodium berghei infected in Swiss Webster mouse assessed as mouse survival at 30 mg/kg, po dosed once daily for 4 consecutive days beginning 1 hr after initial infection and measured on day 9 post infection by Giemsa staining method; format: functional; how it was run: as §1
[10] = tested on: Plasmodium berghei; test: Antiplasmodial activity against Plasmodium berghei infected in Swiss Webster mouse assessed as mouse survival at 30 mg/kg, po dosed once daily for 4 consecutive days beginning 1 hr after initial infection and measured on day 10 post infection by Giemsa staining method; format: functional
How it was run: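 Female Swiss Webster mice (about 20 g) infected ip with 6 × 10^6 P. berghei-infected erythrocytes. Oral gavage once daily for 4 days, starting 1 h after infection. Vehicle PEG300/propylene glycol/water (55/25/20 by weight). Giemsa-smear parasitemia counted daily from day 4. Mice euthanised above 50% parasitemia. Survival followed to day 21, 5 mice per dose, chloroquine 30 mg/kg as reference.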

[11] = tested on: Plasmodium berghei; test: Antiplasmodial activity against Plasmodium berghei infected in Swiss Webster mouse assessed as mouse survival at 30 mg/kg, po dosed once daily for 4 consecutive days beginning 1 hr after initial infection and measured on day 14 post infection by Giemsa staining method; format: functional; how it was run: as §1
[12] = tested on: Plasmodium berghei; test: Antiplasmodial activity against Plasmodium berghei infected in Swiss Webster mouse assessed as mouse survival at 30 mg/kg, po dosed once daily for 4 consecutive days beginning 1 hr after initial infection and measured on day 8 post infection by Giemsa staining method; format: functional; how it was run: as §1
[13] = tested on: Plasmodium berghei; test: Antiplasmodial activity against Plasmodium berghei infected in Swiss Webster mouse assessed as mouse survival at 30 mg/kg, po dosed once daily for 4 consecutive days beginning 1 hr after initial infection and measured on day 20 post infection by Giemsa staining method; format: functional; how it was run: as §1
[14] = tested on: Plasmodium berghei; test: Antiplasmodial activity against Plasmodium berghei infected in Swiss Webster mouse assessed as mouse survival at 30 mg/kg, po dosed once daily for 4 consecutive days beginning 1 hr after initial infection and measured on day 18 post infection by Giemsa staining method; format: functional; how it was run: as §1
[15] = tested on: Plasmodium berghei; test: Antiplasmodial activity against Plasmodium berghei infected in Swiss Webster mouse assessed as mouse survival at 30 mg/kg, po dosed once daily for 4 consecutive days beginning 1 hr after initial infection and measured on day 15 post infection by Giemsa staining method; format: functional; how it was run: as §1
[16] = tested on: Plasmodium berghei; test: Antiplasmodial activity against Plasmodium berghei infected in Swiss Webster mouse assessed as mouse survival at 30 mg/kg, po dosed once daily for 4 consecutive days beginning 1 hr after initial infection and measured on day 16 to 19 post infection by Giemsa staining method; format: functional; how it was run: as §1
[17] = tested on: Plasmodium berghei; test: Antiplasmodial activity against Plasmodium berghei infected in Swiss Webster mouse assessed as mouse survival at 30 mg/kg, po dosed once daily for 4 consecutive days beginning 1 hr after initial infection and measured on day 11 post infection by Giemsa staining method; format: functional; how it was run: as §1
[18] = tested on: Plasmodium berghei; test: Antiplasmodial activity against Plasmodium berghei infected in Swiss Webster mouse assessed as mouse survival at 30 mg/kg, po dosed once daily for 4 consecutive days beginning 1 hr after initial infection and measured on day 12 post infection by Giemsa staining method; format: functional; how it was run: as §1
[19] = tested on: Plasmodium berghei; test: Antiplasmodial activity against Plasmodium berghei infected in Swiss Webster mouse assessed as mouse survival at 30 mg/kg, po dosed once daily for 4 consecutive days beginning 1 hr after initial infection and measured on day 7 post infection by Giemsa staining method; format: functional; how it was run: as §1

With CCOC(=O)c1ccc(Oc2ccc3c(c2)B(O)OC3)cc1 the inhibition at 5 µM [1] was 0%.
In the case of CCOC(=O)c1ccc(Oc2ccc3c(c2)B(O)OC3)nc1, the inhibition at 5 µM [1] is reported as 0%.
In the case of COC(=O)c1ccc(Oc2ccc3c(c2)B(O)OC3)cn1, the IC50 [2] is reported as greater than 100 µM, the IC50 [3] is reported as 23 nM and the IC50 [4] is reported as 120 nM.
COC(=O)c1cnc(Oc2ccc3c(c2)B(O)OC3)nc1 was tested, and the inhibition at 5 µM [1] was 80%.
In the case of COC(=O)c1ccc(Oc2ccc3c(c2)B(O)OC3)nn1, the IC50 [3] is reported as 82 nM and the IC50 [4] is reported as 100 nM.
For OB1OCc2ccc(Oc3cnccn3)cc21, the IC50 [3] was 9380 nM and the IC50 [4] was greater than 5000 nM.
N#Cc1cnc(Oc2ccc3c(c2)B(O)OC3)cn1 gave an IC50 [3] of 470 nM and an IC50 [4] of 3250 nM.
OCc1cnc(Oc2ccc3c(c2)B(O)OC3)cn1 was tested, and the IC50 [3] was 440 nM and the IC50 [4] was 2240 nM.
For NCc1cnc(Oc2ccc3c(c2)B(O)OC3)cn1, the IC50 [3] was 110 nM and the IC50 [4] was 470 nM.
For CN(C)Cc1cnc(Oc2ccc3c(c2)B(O)OC3)cn1, the IC50 [3] was greater than 10000 nM and the IC50 [4] was greater than 5000 nM.
CNC(=O)c1cnc(Oc2ccc3c(c2)B(O)OC3)cn1 gave an IC50 [3] of 240 nM and an IC50 [4] of 320 nM.
In the case of CCNC(=O)c1cnc(Oc2ccc3c(c2)B(O)OC3)cn1, the IC50 [2] is reported as 79.9 µM, the IC50 [3] is reported as 120 nM and the IC50 [4] is reported as 870 nM.
With CN(C)C(=O)c1cnc(Oc2ccc3c(c2)B(O)OC3)cn1 the IC50 [2] was greater than 100 µM, the IC50 [3] was 150 nM and the IC50 [4] was 960 nM.
Work on O=C(NCCO)c1cnc(Oc2ccc3c(c2)B(O)OC3)cn1 yielded an IC50 [3] greater than 10000 nM and an IC50 [4] of 5900 nM.
With CN(C)CCNC(=O)c1cnc(Oc2ccc3c(c2)B(O)OC3)cn1 the IC50 [3] was 6660 nM and the IC50 [4] was greater than 5000 nM.
CC(C)S(=O)(=O)NC(=O)c1cnc(Oc2ccc3c(c2)B(O)OC3)cn1 was tested, and the IC50 [3] was 190 nM and the IC50 [4] was 130 nM.
With O/N=C/c1cnc(Oc2ccc3c(c2)B(O)OC3)cn1 the IC50 [3] was 1770 nM and the IC50 [4] was 3000 nM.
With N/C(=N\O)c1cnc(Oc2ccc3c(c2)B(O)OC3)cn1 the IC50 [3] was greater than 10000 nM and the IC50 [4] was greater than 5000 nM.
For CC1(C)COC(c2cnc(Oc3ccc4c(c3)B(O)OC4)cn2)=N1, the IC50 [3] was 800 nM and the IC50 [4] was 1460 nM.
Compound Cc1nnc(-c2cnc(Oc3ccc4c(c3)B(O)OC4)cn2)o1 has an IC50 [3] greater than 10000 nM and an IC50 [4] greater than 5000 nM.
Compound OB1OCc2ccc(Oc3cnc(-c4nnn[nH]4)cn3)cc21 has an IC50 [3] greater than 10000 nM and an IC50 [4] greater than 5000 nM.
Work on CCOC(=O)c1cnc(Oc2ccc3c(c2)B(O)OC3)cn1 yielded an IC50 [2] of 16.8 µM, an IC50 [3] of 0.5 nM and an IC50 [4] of 4.4 nM.
For CC(C)OC(=O)c1cnc(Oc2ccc3c(c2)B(O)OC3)cn1, the IC50 [2] was greater than 100 µM, the IC50 [3] was 1.2 nM and the IC50 [4] was 1.4 nM.
Work on CC(C)COC(=O)c1cnc(Oc2ccc3c(c2)B(O)OC3)cn1 yielded an IC50 [2] of 17.6 µM, an IC50 [3] of 0.5 nM and an IC50 [4] of 2.5 nM.
With CCCCOC(=O)c1cnc(Oc2ccc3c(c2)B(O)OC3)cn1 the IC50 [2] was greater than 100 µM, the IC50 [3] was 0.2 nM and the IC50 [4] was 0.7 nM.
Compound CC(C)(C)OC(=O)c1cnc(Oc2ccc3c(c2)B(O)OC3)cn1 has an IC50 [2] greater than 100 µM, an IC50 [3] of 19 nM and an IC50 [4] of 22 nM.
Compound CC(C)CCOC(=O)c1cnc(Oc2ccc3c(c2)B(O)OC3)cn1 has an IC50 [3] of 0.4 nM and an IC50 [4] of 2 nM.
For O=C(OC1CCCCC1)c1cnc(Oc2ccc3c(c2)B(O)OC3)cn1, the IC50 [2] was 52.4 µM, the IC50 [3] was 0.7 nM and the IC50 [4] was 2.9 nM.
For CC(C)(C)COC(=O)c1cnc(Oc2ccc3c(c2)B(O)OC3)cn1, the IC50 [3] was 6.6 nM and the IC50 [4] was 8.9 nM.
CC(C)(N)COC(=O)c1cnc(Oc2ccc3c(c2)B(O)OC3)cn1 was tested, and the IC50 [3] was 190 nM and the IC50 [4] was 250 nM.
Compound C[C@@H]1CC[C@H]2[C@@H](C)C(=O)O[C@@H]3O[C@@]4(C)CC[C@@H]1[C@]32OO4 [ARTEMISININ] has an IC50 [3] of 6 nM.
For O=C1C(O)=C([C@H]2CC[C@H](c3ccc(Cl)cc3)CC2)C(=O)c2ccccc21 [ATOVAQUONE], the IC50 [4] was 1 nM.
Work on CCN(CC)CCCC(C)Nc1ccnc2cc(Cl)ccc12 (stereo not drawn) [CHLOROQUINE] yielded a survival at 30 mg/kg [5] of 100%, a survival at 30 mg/kg [6] of 100% and a survival at 30 mg/kg [7] of 100%. The survival at 30 mg/kg [8] was 100%, the survival at 30 mg/kg [9] was 100% and the survival at 30 mg/kg [10] was 100%. It also gave a survival at 30 mg/kg [11] of 100%, a survival at 30 mg/kg [12] of 100% and a survival at 30 mg/kg [13] of 20%. The survival at 30 mg/kg [14] was 100%, the survival at 30 mg/kg [15] was 100% and the survival at 30 mg/kg [16] was 100%. The survival at 30 mg/kg [17] was 100%, the survival at 30 mg/kg [18] was 100% and the survival at 30 mg/kg [19] was 100%.
